Compound activity: PubChem, several laboratories
Most compounds without a hit are left out; they make up all but 1.8% or so of the library.
GalR3 antag: GalR3 antagonists in HEK293 cells, primary screen, cell-based, fluorescence readout | Galanin receptor type 3 (Homo sapiens), O60755 | HEK293 GalR3-CNG cAMP membrane potential fluorescence; galR3 body fused to GalR1 C-terminus | inhibition, % at 3 µM | hit rate 0.44% among 360,000 | AID 651719, 2012;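 active = inhibition above the screen-wide average plus 3 SD, cut at about 13% in these data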;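 note: forskolin and galanin both at EC90 stimulate the cells; cAMP rise reported by CNG channel membrane potential dye signal; 0% = forskolin plus galanin with DMSO and 100% = forskolin alone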
NR2E3 ag-1: inhibitors of NR2E3-RetCOR corepressor binding, primary screen, NR2E3 agonist project, biochemical, TR-FRET, GST-NR2E3, biotin-RetCOR | inhibition of corepressor binding, % at 4.78 µM | Photoreceptor-specific nuclear receptor (Homo sapiens), Q9Y5X4 | AID 2300, 2010 | 1536-well | hit rate 0.12% among 320,000;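 active = percent inhibition above the cutoff of mean plus 3 SD of all tested compounds, set per screening campaign, cut at about 20% in these data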;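 note: 0% = DMSO wells and 100% = biotin wells as full block of FRET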
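System: GST-NR2E3 and biotin-RetCOR proteins; probe or stimulus: 7 nM biotin-RetCOR; doses: compound at 4.8 µM, single dose; schedule: Compound–protein incubation for 5 h at 4 °C; detection: time-resolved FRET; read-out: percent inhibition; controls: biotin wells as high control, 0.6% DMSO wells as low control; format: 1536-well plates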
NR2E3 ag-2: NR2E3 agonists in two-hybrid cells, primary screen, cell-based, luminescence, CHO-S, Gal4-NCOR/VP16-NR2E3; Photoreceptor-specific nuclear receptor (Homo sapiens), Q9Y5X4; luciferase; hit rate 0.35% among 360,000; inhibition of corepressor binding, % at 3.98 µM;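 active = inhibition above the mean of all tested compounds plus 3 SD, cut at about 70% in these data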;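 note: 0% = DMSO with NR2E3 transfected cells and 100% = cells lacking NR2E3 construct; higher means lower luciferase signal from less NR2E3 corepressor binding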
PG9 Ab binder: binders of HIV-1 gp120 antibody PG9, primary screen, biochemical, TR-FRET | HIV-1 gp120 / PG9 antibody interaction | inhibition, % at 6.7 µM | TR-FRET gp120-PG9 antibody binding | hit rate 0.43% among 360,000 | AID 624416, 2012; in the data active = inhibition above about 8.5%
Rev-erbA mod: modulators of Rev-erb alpha DNA binding, primary screen, biochemical, FITC-DNA, fluorescence polarization, uHTS. activity, % at 10 µM. AID 1259318, 2017. Nuclear receptor subfamily 1 group D member 1 (Homo sapiens), P20393. Rev-erbα–FITC-DNA binding, 90 min. hit rate 0.79% among 370,000;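 active = activity above about 14%, limit read from the data; passing the limit was not always enough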;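 note: 0% = DMSO wells with 35 nM protein and 100% = DMSO wells with 750 nM protein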
Target sequence (P20393 whole entry, looked up): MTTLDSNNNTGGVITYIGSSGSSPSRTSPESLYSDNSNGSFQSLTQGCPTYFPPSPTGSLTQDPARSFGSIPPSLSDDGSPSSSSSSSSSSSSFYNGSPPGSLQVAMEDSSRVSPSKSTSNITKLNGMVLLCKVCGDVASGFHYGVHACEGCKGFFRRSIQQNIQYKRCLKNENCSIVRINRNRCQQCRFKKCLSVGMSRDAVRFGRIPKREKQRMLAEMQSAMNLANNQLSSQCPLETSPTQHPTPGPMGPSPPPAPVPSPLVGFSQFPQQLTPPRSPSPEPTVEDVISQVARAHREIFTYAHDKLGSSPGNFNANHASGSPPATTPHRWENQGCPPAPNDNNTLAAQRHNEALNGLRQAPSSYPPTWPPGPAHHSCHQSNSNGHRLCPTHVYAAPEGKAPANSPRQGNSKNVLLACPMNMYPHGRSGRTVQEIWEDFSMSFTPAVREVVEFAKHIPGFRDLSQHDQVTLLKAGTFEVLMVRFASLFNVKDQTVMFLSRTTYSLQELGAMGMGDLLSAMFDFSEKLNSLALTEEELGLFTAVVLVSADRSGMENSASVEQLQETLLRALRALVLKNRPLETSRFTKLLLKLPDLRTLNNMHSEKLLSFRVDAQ
Rev-erbA confirm: modulators of Rev-erb alpha DNA binding, confirmation, biochemical, FITC-DNA, fluorescence polarization, single point. 90 min. AID 1259319, 2017. shares compounds with Rev-erbA mod. hit rate 61% among 3,000. activation, % at 25 µM;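 active = activation at or above a set limit, or at least 3 SD above the negative control mean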;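 note: 0% = 35 nM protein with DMSO and 100% = 750 nM protein high control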
RORg counter: modulation of RORgamma DNA binding, dose response, counter-screen for Rev-erb alpha modulator project, biochemical, fluorescence polarization, FITC-DNA | shares compounds with Rev-erbA mod | purified RORgamma protein-FITC-DNA binding | IC50, µM | hit rate 8% among 910;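 active = Compounds whose fitted half-maximal concentration for disrupting protein-DNA binding is below 10 micromolar; the record names Rev-erb in its text, so the target is in doubt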
Active calls of the source: *; x = no result given.

SMILES	GalR3 antag	NR2E3 ag-1	NR2E3 ag-2	PG9 Ab binder	Rev-erbA mod	Rev-erbA confirm	others
COc1ccc(C)cc1-n1c(SCC(=O)Nc2cc(C)on2)nc2sc(C)c(C)c2c1=O	1	2	-14	-15	11	x
CCCCNC(=O)C[C@@H]1C(=O)N(Cc2ccc(OC)cc2)C2=CCN(C(=O)OC(C)(C)C)C[C@]21C(=O)OCC	x	x	x	x	4	x
O[C@H](COc1ccccc1)CN1CCC(C(O)(c2ccccc2)c2ccccc2)CC1	x	x	x	x	7	x
CCCc1nc2sc(C(=O)OCC)c(N)c2c2c1COC(C)(C)C2	2	0	6	-1	48*	25*
CCOc1ccc(C(C)=O)cc1COC(=O)c1cc([N+](=O)[O-])ccc1N1CCOCC1	-3	2	-5	0	14*	-3
CCCNC(=O)C[C@H]1CC[C@H]2[C@@H](COc3ccc(NC(=O)Nc4ccc(C#N)cc4)cc3C(=O)N2C)O1	x	x	x	x	36*	19*
CC(C)NC(=O)/C(C#N)=C\c1ccc(N(C)C)o1	-9	-13	-22	-30	15*	12
COc1ccc(S[C@]2(C(=O)N3CCN(C(C)=O)CC3)CC(=O)N(C(=O)C3CC3)[C@@H]2c2ccc(OC)cc2)cc1	x	x	x	x	0	x
CCCOc1cc(N(CC)CC)ccc1/C=C(/C#N)c1nc2ccc(C)cc2[nH]1	-7	-6	-16	-1	32*	41*
COc1cccc(CNC(=O)COC(=O)c2cc(Br)c(Br)s2)c1	-6	6	1	1	21*	18*
CC(COc1ccc(S(C)(=O)=O)cc1)CN1CCC(C(O)(c2ccccc2)c2ccccc2)CC1 (stereo unspecified)	x	x	x	x	1	x
CCc1ccc2nc(NC(=O)C3CCN(c4ncnc5sc(C)c(C)c45)CC3)sc2c1	-2	3	-96	-1	21*	19*
CCOC(=O)c1c(-c2ccccc2)csc1NC(=O)c1cc(S(=O)(=O)N2CCOCC2)ccc1C	0	-1	-7	0	34*	49*	RORg counter=>40
Cc1cc(=O)oc2cc(OCC3CC(c4ccccc4)=NO3)ccc12 (stereo unspecified)	x	2	-132	x	-1	x
CC1CCN(C(=O)c2ccc(NS(=O)(=O)c3ccccc3)cc2)CC1	-2	-1	6	-2	-6	x
O=c1c2ccccc2nc2sc3ccccc3n12	-3	0	-130	-1	22*	32*	RORg counter=>40
O=C1c2cccc3c(N4CCCCC4)ccc(c23)C(=O)N1c1ccccc1O	-3	4	5	1	27*	33*	RORg counter=>40
CCCCOc1ccc(C(=O)NC2CCCCN(Cc3ccccc3C)C2=O)cc1 (stereo unspecified)	x	x	x	x	1	x
CCCCOc1ccc(C(=O)n2ccc3ccc(-c4ccc5ccn(Cc6ccc(OC)cc6)c5c4)cc32)cc1	x	x	x	x	35*	6
CC(=O)c1cccc(NC(=O)CCn2c(=S)oc3ccccc32)c1	-10	-2	1	-1	29*	12
CCc1nnc(NC(=O)c2ccc(OCc3c(C)noc3C)c(OC)c2)s1	-6	2	9	-2	-4	x
CCN(CC)C(=O)CC[C@@H]1CC[C@]2(CCCN(C(=O)c3ccco3)C2)O1	x	x	x	x	1	x
C#CCNC(=O)C[C@H]1C(=O)N(CCCOC)C2=CCCCC[C@]21C(=O)OC	x	x	x	x	4	x
CC(=O)Nc1ccc2c(c1)CCc1ccccc1-2	-10	-1	-24	-1	6	x
CCN(CC)C(=O)CC[C@@H]1CC[C@]2(CCCN(Cc3ccccc3)C2)O1	x	x	x	x	-1	x
SMILES	GalR3 antag	NR2E3 ag-1	NR2E3 ag-2	PG9 Ab binder	Rev-erbA mod	Rev-erbA confirm	others
Cc1cc(Br)cn2c(Cc3ccccc3C(F)(F)F)c(-c3ccccc3)nc12	-7	x	-3	1	22*	11*
C[C@H]1C(c2ccccc2F)O[C@]2(C[C@H](O)c3c(ccc4ccccc34)O2)C[C@@H]1O (stereo partly specified)	x	x	x	x	3	x
COc1ccccc1CNS(=O)(=O)c1ccc2c(c1)CC(C)N2C(=O)C1CC1 (stereo unspecified)	-6	-1	29	0	3	x
O=c1c2cnn(-c3ccccc3)c2nc(-c2cccs2)n1-c1ccc(Cl)cc1	-2	1	-6	0	23*	10
Nc1nc2ccc(Cl)cc2cc1C(=O)NCCc1ccc(O)cc1	-7	x	x	0	-9	x
C=CCN(C(=O)[C@@H](C)[C@@H](O)c1ccc(C(C)=O)cc1)c1ccccc1	x	x	x	x	-2	x
COc1ccc(OC)c(COC(=O)c2cc([N+](=O)[O-])ccc2N2CCOCC2)c1	-4	0	-23	2	2	x
COc1ccc(C)cc1NC(=O)c1sc2ncnc(N3CCN(c4ccccn4)CC3)c2c1C	-5	1	-10	-1	37*	3
COC(=O)COc1ccc2cc(-c3ccc(OC)cc3)c(=O)oc2c1	1	-2	-8	-1	25*	-4
CC(Sc1nc2ccccc2c(=O)n1C)C(=O)Nc1ccc2c(c1)OCCO2 (stereo unspecified)	-9	2	-5	2	27*	12*
Cc1ccc(CN2CCCCC(NC(=O)c3ccc(C)cc3)C2=O)cc1 (stereo unspecified)	x	x	x	x	-7	x
Cc1cccc(C(=O)OCC(=O)NC(=O)c2ccccc2)c1O	-4	-3	8	1	-2	x
O=C(c1cc2nc(-c3ccco3)cc(C(F)(F)F)n2n1)N1CCCCCC1	-3	-1	21	-1	-9	x
CC(=O)c1cc(C#N)c(NCc2cc(-c3ccccc3)no2)nc1C	0	-3	1	-1	26*	18*
COCC(=O)N(C[C@H]1[C@H](c2ccccc2)[C@@H](CO)N1C(=O)NC(C)C)C(C)C	x	x	x	x	-2	x
CCN(CC)C(=O)CC[C@@H]1CC[C@]2(CCCN(C(=O)C3CCCCC3)C2)O1	x	x	x	x	6	x
O=C1[C@H](CCC(O)c2ccc(F)cc2)[C@@H](c2ccc(O)cc2)N1c1ccc(F)cc1 (stereo partly specified)	x	x	x	x	0	x
COc1ccc(CCNC(=O)CN2c3cccc4cccc(c34)S2(=O)=O)cc1	1	x	1	2	-6	x
O=C(/C=C/c1c[nH]c2ccccc12)c1ccccc1	-5	1	-70	-1	-4	x
Cc1ccc(-c2nc3c(C)cc(Br)cn3c2Cc2cccc(F)c2)cc1	-2	x	3	4	21*	20*
